The values below come from ChEMBL document CHEMBL4251563, “Design and synthesis of thienopyrimidine urea derivatives with potential cytotoxic and pro-apoptotic activity against breast cancer cell line MCF-7” (Eur J Med Chem, 2018).

Assay [1] concerns MCF7. In words: Antiproliferative activity against human MCF7 cells after 48 hrs by sulforhodamine B assay. The following applies: MCF7, 48 h. Format: functional, cell-based. The method in brief:
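MCF-7 cells seeded at 5×10^4–10^5 cells/well, allowed to attach 24 h, then exposed to 0, 5, 12.5, 25 and 50 µg/mL for 48 h. Compounds were dissolved in DMSO and diluted with saline; controls got vehicle only; four wells per concentration. Cells fixed with cold 50% TCA, stained with 0.4% SRB, dye solubilised in 10 mM tris pH 10.5, OD read at 564 nm. Survival fraction = OD treated/OD control; IC50 taken from the survival-versus-concentration plot.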
On the technique in general: In SRB staining, fixed cells bind dye roughly in proportion to their protein.

In assay [2] the test system is MCF7. Kind of assay: Potency index, ratio of doxorubicin IC50 to compound IC50 for antiproliferative activity against human MCF7 cells. Format: functional.
Assay [3] has as its system MCF7. Kind of assay: Cell cycle arrest in human MCF7 cells assessed as increase in accumulation at pre-G1 phase at 7.1 uM after 24 hrs by propidium iodide staining-based flow cytometry relative to control. The assay is classed as functional. The method in brief:
(§1)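 MCF-7 cells treated 24 h with 7.10 µM. Cells washed with ice-cold PBS, fixed in ice-cold 70% ethanol, resuspended with 0.1 mg/mL RNase and stained with propidium iodide. DNA content read by FACSCalibur flow cytometry to give phase distribution (pre-G1/sub-G1, G1, S, G2/M).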

Assay [4] concerns MCF7. Kind of assay: Cell cycle arrest in human MCF7 cells assessed as increase in accumulation at G2/M phase at 7.1 uM after 24 hrs by propidium iodide staining-based flow cytometry relative to control. The assay is classed as functional. The method in brief:
as §1
(Flow cytometry measures light scatter and fluorescence of single cells or particles in a stream.)

Assay [5] deals with MCF7. Kind of assay: Cell cycle arrest in human MCF7 cells assessed as accumulation at G1 phase at 7.1 uM after 24 hrs by propidium iodide staining-based flow cytometry (reference value: 66.4%). Format: functional. The method, boiled down: as §1
In assay [6] the test system is MCF7. Kind of assay: Cell cycle arrest in human MCF7 cells assessed as accumulation at G2/M phase at 7.1 uM after 24 hrs by propidium iodide staining-based flow cytometry (reference value: 7.2%). Format: functional. The method in brief:
as §1

The subject of assay [7] is MCF7. Kind of assay: Cell cycle arrest in human MCF7 cells assessed as accumulation at S phase at 7.1 uM after 24 hrs by propidium iodide staining-based flow cytometry (reference value: 25.2%). The assay is classed as functional. The method, boiled down:
as §1

In assay [8] the test system is MCF7. Kind of assay: Induction of apoptosis in human MCF7 cells assessed as necrotic cells at 7.1 uM after 24 hrs by Annexin V-FITC/propidium iodide staining based flow cytometry (reference value: 0.1%). Format: functional.
Assay [9] concerns MCF7. Kind of assay: Induction of apoptosis in human MCF7 cells assessed as late apoptotic cells at 7.1 uM after 24 hrs by Annexin V-FITC/propidium iodide staining based flow cytometry (reference value: 0.3%). Format: functional.
Assay [10] has as its system MCF7. Kind of assay: Induction of apoptosis in human MCF7 cells assessed as early apoptotic cells at 7.1 uM after 24 hrs by Annexin V-FITC/propidium iodide staining based flow cytometry (reference value: 0.7%). The assay is classed as functional.
Assay [11] relates to MCF7. Kind of assay: Induction of apoptosis in human MCF7 cells assessed as viable cells at 7.1 uM after 24 hrs by Annexin V-FITC/propidium iodide staining based flow cytometry (reference value: 99.9%). The assay is classed as functional.
The test system of assay [12] is MCF7. In words: Induction of apoptosis in human MCF7 cells assessed as early apoptotic cells at 7.1 uM after 24 hrs by Annexin V-FITC/propidium iodide staining based flow cytometry relative to control. Format: functional.
Assay [13] concerns MCF7. In words: Induction of apoptosis in human MCF7 cells assessed as BAX expression levels at 7.1 uM after 24 hrs by SYBR Green dye-based RT-PCR analysis (reference value: 196 IU/ml). Format: functional.
In assay [14] the test system is MCF7. In words: Induction of apoptosis in human MCF7 cells assessed as Bcl2 expression levels at 7.1 uM after 24 hrs by SYBR Green dye-based RT-PCR analysis (reference value: 538306 IU/ml). Format: functional.
Assay [15] relates to MCF7. Kind of assay: Induction of apoptosis in human MCF7 cells assessed as p53 expression levels at 7.1 uM after 24 hrs by SYBR Green dye-based RT-PCR analysis (reference value: 244 IU/ml). Format: functional.
Assay [16] relates to MCF7. Kind of assay: Induction of apoptosis in human MCF7 cells assessed as active caspase3 expression levels at 7.1 uM after 24 hrs by SYBR Green dye-based RT-PCR analysis (reference value: 75 IU/ml). The assay is classed as functional.
Assay [17] has as its target DNA topoisomerase 2-beta (Homo sapiens, UniProt Q02880). Kind of assay: Inhibition of human topoisomerase 2beta after 2 hrs at 37 degC by ELISA. The method in brief: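 Sandwich ELISA: standard or sample incubated 2 h at 37°C, then biotin-antibody 1 h at 37°C, then HRP-avidin 1 h at 37°C, then TMB 15–30 min at 37°C in the dark. OD read at 450 nm.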
For orientation: ELISA stands for enzyme-linked immunosorbent assay.

Assay [18] concerns the target T1, Vascular endothelial growth factor receptor 2 (Homo sapiens, UniProt P35968). In words: Inhibition of human VEGFR2 after 2 hrs by ELISA.
For assay [19], the target named is T1, Vascular endothelial growth factor receptor 2. Kind of assay: Potency index, ratio of sorafenib IC50 to compound IC50 for inhibition of human VEGFR2.
Assay [20] has as its system MCF7. In words: Cell cycle arrest in human MCF7 cells assessed as accumulation at subG1 phase at 7.1 uM after 24 hrs by propidium iodide staining-based flow cytometry (reference value: 1.2%). The assay is classed as functional. The method in brief:
as §1

In general, IC50 refers to the concentration that gives 50% inhibition. High values mean weaker potency, low ones greater potency.

Sequence of DNA topoisomerase 2-beta (Q02880 whole entry): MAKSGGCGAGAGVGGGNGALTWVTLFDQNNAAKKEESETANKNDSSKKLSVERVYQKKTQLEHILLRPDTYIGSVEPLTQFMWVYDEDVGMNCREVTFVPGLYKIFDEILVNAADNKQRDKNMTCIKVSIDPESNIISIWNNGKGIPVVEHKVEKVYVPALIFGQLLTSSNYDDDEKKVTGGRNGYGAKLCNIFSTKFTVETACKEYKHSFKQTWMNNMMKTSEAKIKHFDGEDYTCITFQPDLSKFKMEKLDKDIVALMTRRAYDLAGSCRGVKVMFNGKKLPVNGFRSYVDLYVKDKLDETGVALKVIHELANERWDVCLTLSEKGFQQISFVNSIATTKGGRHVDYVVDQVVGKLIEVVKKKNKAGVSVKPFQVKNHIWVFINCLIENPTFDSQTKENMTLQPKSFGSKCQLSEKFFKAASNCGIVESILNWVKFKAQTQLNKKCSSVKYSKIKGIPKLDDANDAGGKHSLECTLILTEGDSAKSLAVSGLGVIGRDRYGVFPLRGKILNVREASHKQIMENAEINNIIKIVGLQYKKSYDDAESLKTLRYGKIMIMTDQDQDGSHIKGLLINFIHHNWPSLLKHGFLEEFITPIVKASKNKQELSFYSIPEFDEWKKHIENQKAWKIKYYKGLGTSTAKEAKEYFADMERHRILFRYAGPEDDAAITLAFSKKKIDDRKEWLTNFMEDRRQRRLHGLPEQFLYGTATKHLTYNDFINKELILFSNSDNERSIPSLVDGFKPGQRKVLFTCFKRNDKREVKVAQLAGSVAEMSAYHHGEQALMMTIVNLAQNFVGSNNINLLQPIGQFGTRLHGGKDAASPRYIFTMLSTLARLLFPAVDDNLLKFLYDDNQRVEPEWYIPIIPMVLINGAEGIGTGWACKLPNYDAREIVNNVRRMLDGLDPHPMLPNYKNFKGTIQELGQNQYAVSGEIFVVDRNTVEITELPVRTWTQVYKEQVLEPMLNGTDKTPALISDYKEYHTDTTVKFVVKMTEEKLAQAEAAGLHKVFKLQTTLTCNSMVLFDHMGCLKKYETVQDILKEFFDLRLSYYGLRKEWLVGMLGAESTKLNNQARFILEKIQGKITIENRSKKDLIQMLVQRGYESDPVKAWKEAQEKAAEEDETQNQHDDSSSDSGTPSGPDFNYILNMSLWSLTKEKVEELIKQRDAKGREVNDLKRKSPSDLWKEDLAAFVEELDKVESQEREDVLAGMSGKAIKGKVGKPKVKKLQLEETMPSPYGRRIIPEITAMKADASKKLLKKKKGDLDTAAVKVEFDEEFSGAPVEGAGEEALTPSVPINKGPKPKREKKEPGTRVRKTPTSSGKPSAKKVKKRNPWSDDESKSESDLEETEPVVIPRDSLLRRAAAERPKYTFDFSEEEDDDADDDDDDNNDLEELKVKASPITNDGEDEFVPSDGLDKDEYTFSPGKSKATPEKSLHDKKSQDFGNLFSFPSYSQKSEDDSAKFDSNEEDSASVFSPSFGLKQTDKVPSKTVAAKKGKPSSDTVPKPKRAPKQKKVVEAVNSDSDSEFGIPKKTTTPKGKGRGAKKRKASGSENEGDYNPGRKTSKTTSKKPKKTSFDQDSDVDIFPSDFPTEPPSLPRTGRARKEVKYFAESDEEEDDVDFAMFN
T1 sequence (P35968 whole entry): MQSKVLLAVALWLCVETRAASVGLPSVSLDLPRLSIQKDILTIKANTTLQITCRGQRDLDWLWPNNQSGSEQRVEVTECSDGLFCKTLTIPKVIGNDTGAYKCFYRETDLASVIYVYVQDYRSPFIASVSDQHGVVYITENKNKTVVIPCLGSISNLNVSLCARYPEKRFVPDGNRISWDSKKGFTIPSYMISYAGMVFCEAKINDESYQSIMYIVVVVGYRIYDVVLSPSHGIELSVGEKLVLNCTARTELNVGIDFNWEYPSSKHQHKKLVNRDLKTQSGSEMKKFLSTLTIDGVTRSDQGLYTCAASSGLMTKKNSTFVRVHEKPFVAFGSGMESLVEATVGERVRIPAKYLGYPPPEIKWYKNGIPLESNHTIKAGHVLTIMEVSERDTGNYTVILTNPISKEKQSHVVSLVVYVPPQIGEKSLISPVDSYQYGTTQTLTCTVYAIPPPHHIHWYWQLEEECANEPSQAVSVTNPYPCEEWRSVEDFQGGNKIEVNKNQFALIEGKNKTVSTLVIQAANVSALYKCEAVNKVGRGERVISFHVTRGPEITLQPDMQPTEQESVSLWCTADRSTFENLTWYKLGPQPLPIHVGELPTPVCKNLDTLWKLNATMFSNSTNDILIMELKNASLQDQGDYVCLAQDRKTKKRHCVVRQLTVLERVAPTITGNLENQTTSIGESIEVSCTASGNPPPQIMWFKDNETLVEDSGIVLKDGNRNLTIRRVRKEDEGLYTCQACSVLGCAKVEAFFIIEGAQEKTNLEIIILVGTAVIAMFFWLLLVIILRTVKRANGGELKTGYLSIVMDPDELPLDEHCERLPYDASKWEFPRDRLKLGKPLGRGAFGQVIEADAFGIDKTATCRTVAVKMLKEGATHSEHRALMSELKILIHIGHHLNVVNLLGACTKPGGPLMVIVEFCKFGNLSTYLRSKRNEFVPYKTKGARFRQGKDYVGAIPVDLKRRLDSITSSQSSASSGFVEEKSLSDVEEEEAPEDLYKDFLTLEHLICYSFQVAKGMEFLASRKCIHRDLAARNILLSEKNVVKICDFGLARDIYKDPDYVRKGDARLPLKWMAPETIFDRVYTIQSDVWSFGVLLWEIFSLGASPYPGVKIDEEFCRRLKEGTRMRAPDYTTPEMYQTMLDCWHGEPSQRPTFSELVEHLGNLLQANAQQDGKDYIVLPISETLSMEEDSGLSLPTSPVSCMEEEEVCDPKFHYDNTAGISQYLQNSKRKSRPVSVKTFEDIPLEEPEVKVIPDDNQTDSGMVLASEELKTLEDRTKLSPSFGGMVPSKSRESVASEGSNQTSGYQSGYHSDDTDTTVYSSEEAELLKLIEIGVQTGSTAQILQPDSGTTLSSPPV

Consider `O=C(Nc1ccc(Nc2ncnc3sc4c(c23)CCCC4)cc1)Nc1cccc(C(F)(F)F)c1`, for which, in assay [1], the midpoint of inhibition, the IC50, lay at 51.7 µM.
As to `O=C(Nc1ccc(Nc2ncnc3sc4c(c23)CCCC4)cc1)Nc1cc(C(F)(F)F)ccc1F`, 10.3 µM corresponded to half-maximal inhibition in [1] (IC50). Moreover, in assay [2], the “Ratio IC50” value is recorded as 1.03 - 1.5.
For `O=C(Nc1ccc(Nc2ncnc3sc4c(c23)CCCC4)cc1)Nc1ccc(Cl)c(C(F)(F)F)c1`, the 50% inhibitory concentration (IC50) in [1] is 7.1 µM; in [17], 9.29 µM; in [18], 0.2 µM. Moreover, the “Ratio IC50” value in [2] is 1.03 - 1.5; in assay [19], 2.1. For the same compound, the “fold change (FC)” value turned out to be 15.1 in assay [3], 2.2 in assay [4] and 30 in assay [12]. The Activity in [5] stood at 36.3%; in assay [6], 16.3%; in [7], 29.2%; in [8], 3%; in assay [9], 7%; in assay [10], 21%. The Activity came to 69% in assay [11]; 389968 IU/ml in assay [13]; 131 IU/ml in assay [14]; 77214 IU/ml in [15]; 64223 IU/ml in assay [16]; 18.2% in assay [20].
Consider `S=C(Nc1ccc(Cl)cc1)Nc1ccc(Nc2ncnc3sc4c(c23)CCCC4)cc1`, for which the half-inhibitory concentration (IC50) in assay [1] is 51.5 µM.
On to `Cc1cccc(Cl)c1NC(=O)Nc1ccc(Nc2ncnc3sc4c(c23)CCCC4)cc1`, for which, in assay [1], the IC50 was determined as 53.9 µM.
For `COc1cccc2c1C(=O)c1c(O)c3c(c(O)c1C2=O)C[C@@](O)(C(=O)CO)C[C@@H]3O[C@H]1C[C@H](N)[C@H](O)[C@H](C)O1` [DOXORUBICIN], the values for the half-inhibitory concentration (IC50) in assay [1] and in [17] were 10.6 µM and 3.5 µM, respectively. In addition, the Activity stood at 1824021 IU/ml in [13], 8 IU/ml in assay [14], 1271.6 IU/ml in [15] and 363940 IU/ml in [16].
Take `O=C(Nc1ccc(Nc2ncnc3sc4c(c23)CCCC4)cc1)Nc1c(Cl)cccc1Cl`: the IC50 in assay [1] stood at 103 µM.
`S=C(Nc1ccccc1)Nc1nnc2c3c4c(sc3ncn12)CCCC4` had an IC50 in assay [1] of 80.9 µM.
As to `COc1ccc(NC(=S)Nc2ccc(Nc3ncnc4sc5c(c34)CCCC5)cc2)cc1`, the IC50 in assay [1] turned out to be 79.1 µM.
`Cc1cccc(Cl)c1NC(=O)Nc1nnc2c3c4c(sc3ncn12)CCCC4`: half-maximal inhibition in [1] (IC50) was put at 29.1 µM.
Take `Cc1cccc(NC(=S)Nc2nnc3c4c5c(sc4ncn23)CCCC5)c1`: 99.9 µM corresponded to half-maximal inhibition in assay [1] (IC50).
On to `O=C(Nc1cc(C(F)(F)F)ccc1F)Nc1nnc2c3c4c(sc3ncn12)CCCC4`, for which, in [1], the IC50 stood at 71.9 µM.
As for `O=C(NNc1ncnc2sc3c(c12)CCCC3)Nc1cc(C(F)(F)F)ccc1F`, in assay [1], the half-inhibitory concentration (IC50) amounted to 28.2 µM.
On to `Cc1cccc(NC(=S)Nc2ccc(Nc3ncnc4sc5c(c34)CCCC5)cc2)c1`, for which it took 38.8 µM to reach half-maximal inhibition in assay [1] (IC50).
Regarding `Cc1cccc(Cl)c1NC(=S)Nc1ccc(Nc2ncnc3sc4c(c23)CCCC4)cc1`, the IC50 in assay [1] is 52.1 µM.
`Cc1cccc(Cl)c1NC(=O)NNc1ncnc2sc3c(c12)CCCC3` gave a concentration for half-maximal inhibition (IC50) in [1] of 90.2 µM.
Same read-out and setting: for `O=C(NNc1ncnc2sc3c(c12)CCCC3)Nc1cccc(C(F)(F)F)c1` the value was 22.7 µM.
Consider `S=C(Nc1ccc(Br)cc1)Nc1ccc(Nc2ncnc3sc4c(c23)CCCC4)cc1`, for which the IC50 in [1] was determined as 9.55 µM. Besides, the “Ratio IC50” value in assay [2] is listed as 1.03 - 1.5.
Take `Cc1ccc(NC(=S)Nc2ccc(Nc3ncnc4sc5c(c34)CCCC5)cc2)cc1`: in [1], the IC50 is 56.1 µM.
For the compound `Cc1cccc(Cl)c1-n1c(-c2ccc(Br)cc2)co/c1=N\c1ccc(Nc2ncnc3sc4c(c23)CCCC4)cc1`, in assay [1], half-maximal inhibition (IC50) required 235 µM.
On the same count and under the same terms, with `O=C(NNc1ncnc2sc3c(c12)CCCC3)Nc1ccc(Cl)c(C(F)(F)F)c1` the figure was 53.4 µM.
`O=C(Nc1cccc(C(F)(F)F)c1)Nc1nnc2c3c4c(sc3ncn12)CCCC4` came in with a 50% inhibitory concentration (IC50) in [1] of 68.5 µM.
Same read-out and setting: with `S=C(Nc1ccccc1)Nc1ccc(Nc2ncnc3sc4c(c23)CCCC4)cc1` the figure was 48.2 µM.
Still for that read-out and setting: for `O=C(NNc1ncnc2sc3c(c12)CCCC3)Nc1c(Cl)cccc1Cl` the value was 88.9 µM; for `Brc1ccc(-c2cs/c(=N\c3ccc(Nc4ncnc5sc6c(c45)CCCC6)cc3)n2-c2ccccc2)cc1`, 37.3 µM.
